Assay results from ChEMBL document CHEMBL4007404, “Identification of High-Potency Human TLR8 and Dual TLR7/TLR8 Agonists in Pyrimidine-2,4-diamines” (J Med Chem, 2017).
Activity calls are given as the source filed them. The rule behind the calls is not given here.

Target: T1, Toll-like receptor 8 (Homo sapiens) (UniProt Q9NR97)
T1 sequence (whole entry): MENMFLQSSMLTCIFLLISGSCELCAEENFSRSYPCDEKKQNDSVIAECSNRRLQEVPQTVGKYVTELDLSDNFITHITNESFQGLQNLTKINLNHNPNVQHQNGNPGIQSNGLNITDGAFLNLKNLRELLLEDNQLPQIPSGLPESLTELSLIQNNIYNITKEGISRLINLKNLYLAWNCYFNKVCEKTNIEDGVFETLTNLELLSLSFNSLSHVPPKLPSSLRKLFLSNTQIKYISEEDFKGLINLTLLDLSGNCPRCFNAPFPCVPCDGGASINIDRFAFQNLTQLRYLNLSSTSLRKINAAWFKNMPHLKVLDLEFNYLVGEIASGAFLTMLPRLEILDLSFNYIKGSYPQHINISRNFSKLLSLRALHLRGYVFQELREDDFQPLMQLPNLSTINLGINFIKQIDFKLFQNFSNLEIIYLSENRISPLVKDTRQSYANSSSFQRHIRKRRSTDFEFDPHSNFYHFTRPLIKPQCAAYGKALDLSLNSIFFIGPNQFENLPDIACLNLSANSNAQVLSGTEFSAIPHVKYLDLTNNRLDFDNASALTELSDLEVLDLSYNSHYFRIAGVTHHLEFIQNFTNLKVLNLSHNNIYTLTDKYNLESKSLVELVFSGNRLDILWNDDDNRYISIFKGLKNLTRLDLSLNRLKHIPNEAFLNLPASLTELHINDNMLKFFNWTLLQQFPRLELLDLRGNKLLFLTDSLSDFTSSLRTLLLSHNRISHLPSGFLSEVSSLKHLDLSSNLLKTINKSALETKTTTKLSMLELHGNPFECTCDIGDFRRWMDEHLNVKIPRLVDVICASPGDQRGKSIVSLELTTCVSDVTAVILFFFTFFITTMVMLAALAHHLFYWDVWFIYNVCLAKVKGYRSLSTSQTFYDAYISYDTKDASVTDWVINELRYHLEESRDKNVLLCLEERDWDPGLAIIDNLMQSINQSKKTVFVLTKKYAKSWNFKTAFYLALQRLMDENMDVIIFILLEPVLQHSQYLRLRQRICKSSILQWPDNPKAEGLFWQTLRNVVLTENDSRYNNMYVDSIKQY
Assay: Agonist activity at TLR8 in human […] conventional dendritic cells assessed as upregulation of CD80 expression after 16 hrs by efluor 780 dye based flow cytometry
Summary of the method: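 Human PBMCs were incubated with serial compound dilutions at 37 °C for 16 h, with DMSO controls. Cells were stained with eFluor780 viability dye, then lineage and DC antibodies plus CD80 PE, and fixed. 250,000 gated events were acquired. pDCs were gated as Live Lin⁻ CD123⁺ CD303⁺ CD304⁺ HLA-DR⁺. cDCs were gated as Lin⁻ CD1c⁺ CD141⁻ CD11c⁺ HLA-DR⁺ or Lin⁻ CD141⁺ CD1c⁻ HLA-DR⁺. Median fluorescence intensity was quantified.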

Activity: Active
Compound: CCCCNc1nc(N)nc(C)c1CCCN1CCOCC1
